Source: PubChem (The Scripps Research Institute Molecular Screening Center)
M4 PAM: potentiates acetylcholine response at human M4 receptor. activation, % at 3 µM. CHO-K1 hM4/Gqi5, Fluo-8 calcium fluorescence, ACh EC20; 0% = ACh EC20, 100% = maximal ACh. 0.4% of 360,000 active. AID 624126;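 active = activation above its plate's cutoff, the mean activation of sample wells plus 3 SD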
CHRM5 agonist: agonists of human muscarinic M5 receptor (CHRM5); activation, % at 3 µM; CHO-K1 hM5 cells, Fluo-8 calcium fluorescence; 0% DMSO wells, 100% maximal acetylcholine response; AID 624037; 0.19% of 360,000 active;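 active = activation above the run's mean over test compounds plus 3 SD, cut at about 23% in these data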;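 also: signal is peak over basal fluorescence ratio across the kinetic read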
Target sequence (P08912 whole entry, looked up): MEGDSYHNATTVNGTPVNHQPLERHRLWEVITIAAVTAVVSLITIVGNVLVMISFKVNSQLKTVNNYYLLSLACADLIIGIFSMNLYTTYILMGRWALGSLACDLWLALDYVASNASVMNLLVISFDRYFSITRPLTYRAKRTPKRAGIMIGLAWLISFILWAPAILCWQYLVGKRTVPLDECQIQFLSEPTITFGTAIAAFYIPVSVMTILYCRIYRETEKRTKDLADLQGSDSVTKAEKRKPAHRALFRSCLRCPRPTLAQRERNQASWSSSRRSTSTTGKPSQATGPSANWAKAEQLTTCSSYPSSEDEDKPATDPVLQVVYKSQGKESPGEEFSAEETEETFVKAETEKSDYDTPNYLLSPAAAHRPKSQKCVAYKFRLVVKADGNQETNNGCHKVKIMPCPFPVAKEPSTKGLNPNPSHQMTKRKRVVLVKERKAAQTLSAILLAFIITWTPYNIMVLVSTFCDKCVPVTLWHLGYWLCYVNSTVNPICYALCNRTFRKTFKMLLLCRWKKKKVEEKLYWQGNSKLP
M4 ag: CHRM4 agonism in calcium assay; P08173; CHO-K1 hM4/Gqi5, Fluo-8 calcium fluorescence; vehicle 0%, full acetylcholine response 100%; activation, % at 3 µM; 0.14% of 360,000 active;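 active = activation above the run mean over all test wells plus 3 SD, cut at about 32% in these data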;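 also: peak over basal fluorescence ratio per well then scaled between controls; 0% = DMSO wells and 100% = acetylcholine at EC100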
M5 antag: blocks acetylcholine activation of human M5 receptor. CHO-hM5 cells, Fluo-8 calcium fluorescence, ACh EC80. inhibition, % at 3 µM. 0.59% of 360,000 active;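 active = inhibition above a per-plate cutoff, the mean of that plate's test compounds plus 3 SD, cut at about 27% in these data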;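 also: 0% = acetylcholine EC80 with DMSO and 100% = DMSO without agonist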
CHRM4 antagonist: antagonists of human muscarinic M4 receptor (CHRM4); P08173; CHO-hM4 cells, ACh EC80, Fluo-8 calcium fluorescence; inhibition, % at 3 µM; 0.73% of 360,000 active;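 active = inhibition above its plate's cutoff, the mean inhibition of sample wells plus 3 SD, cut at about 27% in these data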;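 also: 0% = acetylcholine EC80 with DMSO and 100% = DMSO without agonist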
CHRM5 PAM: CHRM5 positive allosteric modulation | activation, % at 3 µM | 0.3% of 360,000 active | CHO-K1 hM5, Fluo-8 calcium, ACh EC20 PAM; 0% = ACh EC20, 100% = ACh EC100 | P08912;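 active = activation above the run cutoff, the mean activation of all test compounds plus 3 SD, cut at about 18% in these data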
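System: CHO-K1 hM5 cells. Reagent: acetylcholine, EC20 level. Compound dosing: single dose, 3 µM nominal final test concentration. Timing: Post-acetylcholine fluorescence recording 140 s. Detection: Fluo-8 calcium fluorescence. Read-out: % activation, ACh-normalized. Benchmarks: ACh EC20 and EC100 wells. Repeats: singlicate, one well per test compound.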
* = called active by the depositor. Hits are enriched below; roughly 1.8% of the tested compounds scored in any of these assays.

SMILES | M4 PAM | CHRM5 agonist | M4 ag | M5 antag | CHRM4 antagonist | CHRM5 PAM
CN(C)/C=C/C(=O)c1ccc([N+](=O)[O-])c(CS(=O)(=O)c2ccc(Cl)cc2)c1 | -10 | -1 | 13 | 17 | 13 | -18
CC(C)CN(C(=O)COC(=O)c1ccccc1NCc1ccco1)c1c(N)n(Cc2ccccc2)c(=O)[nH]c1=O | 8 | 2 | 1 | 7 | -7 | -2
Cc1ccc(C(=O)Nc2cccc(NC(=O)c3ccc(C)cc3)n2)cc1 | -7 | -4 | 7 | 6 | 1 | -1
O=C(NCC(=O)N1CCN(C(c2ccccc2)c2ccccc2)CC1)c1ccccc1Br | -7 | -3 | 4 | 3 | -1 | -11
CC(C)N(C(=O)C1CC(=O)OC12CCCCC2)C(C)C (centres undefined) | 21 | -1 | 1 | 5 | 30* | 10
CCN1C(=NCCCCO)N[C@@H](c2cccc(F)c2)C(C(=O)OC)=C1C | 23* | -6 | 0 | -1 | -11 | 5
CCc1ccccc1-n1c(SCC(=O)NC)nnc1-c1ccco1 | 8 | 9 | 1 | -16 | -3 | 18*
CN1\C(=C/C=C/C=C/C=[N+](C)C)C(C)(C)c2ccccc21 | -14 | 38* | 8 | 9 | 21 | -9
COC(=O)c1ccc2c(c1)sc(=NC(=O)CCS(=O)(=O)c1ccccc1)n2C | 18* | 4 | 8 | -10 | -6 | 2
COc1ccc(-c2csc(NC(=O)c3c(OC)cccc3OC)n2)cc1 | 9 | 5 | 1 | 7 | -12 | 4
Clc1ccc(CSc2nnc(-c3ccncc3)o2)c(Cl)c1 | 32* | 2 | 0 | 0 | 14 | -8
CCC(=O)OCCNc1cc(SCCC(=O)OC)c2nonc2c1[N+](=O)[O-] | 2 | -5 | 2 | 4 | -6 | -5
CC(C)(C)C(=O)Nc1ccc(N2CCCC2)cc1 | -22 | -5 | 1 | -1 | 44* | 4
COC(=O)c1ccc(N2CCOCC2)c(NC(=O)Nc2cccc(OC)c2)c1 | -5 | 1 | 3 | 3 | 0 | -7
COc1ccc(OCc2cc(C(=O)N3C[C@@H](C)O[C@@H](C)C3)no2)c(Cl)c1 | 6 | 2 | 6 | 1 | 5 | -1
O=C(Nc1nnc(-c2ccc(Cl)cc2)o1)Nc1ccccc1F | -3 | 0 | 1 | -2 | -13 | 7
Nc1ccc(-c2c3ccc(=O)cc-3oc3cc(O)ccc23)cc1C(=O)O | -24 | 203* | 548* | 30* | 63* | -21
Cc1ccc2nc(SCC(=O)NCC3CCCO3)c(C#N)cc2c1 (centres undefined) | 4 | -4 | 0 | -13 | -2 | 2
C[C@H](CO)N1C[C@H](C)[C@H](CN(C)Cc2cccc(F)c2)Oc2ncc(Br)cc2C1=O | 2 | -2 | 0 | 0 | -12 | -1
CCN(C(=O)COC(=O)c1c(-c2ccccc2)noc1C)C1CCS(=O)(=O)C1 (centres undefined) | 3 | -1 | 0 | -4 | -1 | 5
Cn1nc(C(C)(C)C)c([N+](=O)[O-])c1C(=O)NC(C)(C)C | 32* | 1 | 1 | 5 | 1 | 4
CC(=O)Nc1ccc(S(=O)(=O)N2CCN(S(=O)(=O)c3ccc(F)c(F)c3F)CC2)cc1 | 1 | -1 | 2 | 2 | -1 | -4
COc1cc(/C=C/C(=O)c2ccc3c(c2)OCO3)cc(Cl)c1O | -27 | 50* | 125* | 33* | 32* | -15
CN(C(=O)COC(=O)C1=COCCO1)C1(C#N)CCCCC1 | 13 | 5 | 1 | 2 | -2 | 16
CCCCOc1ccc(C(O)(CCN2CCOCC2)c2ccccc2)cc1 (centres undefined) | 0 | -6 | 3 | 5 | -8 | -5
Cc1ccc(C(=O)C(C)OC(=O)Cc2c[nH]c3ccccc23)cc1 (centres undefined) | 2 | -4 | 0 | 11 | -3 | 2
Cc1ccc(C(=O)OCc2cc(=O)n3c(C)csc3n2)s1 | 5 | -6 | 5 | 8 | 7 | -7
